The values that follow come from paper PMC8361970 (Pediatric Diabetes, 2021).

Common to all, as to type: in vivo, human
In series [1] the test system is children and adolescents (6–17 years) with type 1 diabetes, insulin-induced hypoglycemia. As to conditions: for Mean PG increase from baseline after 30 min: 30 min after single SC dose, full analysis set; for IV glucose rescue required (participants): within 45 min of single SC dose. An outline of the steps: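 After an overnight fast, IV insulin glulisine was infused until PG fell below 80 mg/dL. Five min later, if PG was 54–80 mg/dL, a single SC injection was given. Central-lab PG was taken pre-dose and at 4–45 min (60 min if ≥21 kg). Change from baseline was analysed by ANCOVA (treatment, age group, injection site; baseline PG covariate), with PG at rescue carried forward.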

For series [2], the system named is children and adolescents (6–17 years) with type 1 diabetes. Kind of series: Phase 3 trial: adverse events. As to conditions: for Duration of nausea AEs / Duration of vomiting AEs: majority of events; for Onset of nausea AEs after dosing: most AEs of nausea.
Series [3] shares this test system. Kind of series: Phase 3 trial: anti-drug antibodies. As to conditions: the one positive participant.

Regarding dasiglucagon, in series [1], the Mean PG increase from baseline after 30 min worked out at 98.2 mg/dL and the “IV glucose rescue required (participants)” value is on record as “none”. In addition, in series [2], the “Duration of nausea AEs” value is given as “less than 2 h”, the “Duration of vomiting AEs” value was “less than 5 min” and the “Onset of nausea AEs after dosing” value lay within 1.5 to 3 h. In series [3], the Anti-drug antibody titer entry was “low titer”, the “Cross-reaction of anti-drug antibodies with glucagon” value is recorded as “did not cross‐react with glucagon” and the “Neutralizing activity of anti-drug antibodies” value is given as “No neutralizing activity was detected”.

For the substance glucagon [reference compound], in series [1], the “Mean PG increase from baseline after 30 min” value amounted to 8440 mg/dL and the “IV glucose rescue required (participants)” value is on record as “none”. Besides, in series [2], the “Duration of nausea AEs” value was “less than 2 h”, the “Duration of vomiting AEs” value is “less than 5 min” and the “Onset of nausea AEs after dosing” value fell in the range of 1.5 to 3 h.
